In brackets after ≈: the same amount, converted by molar mass.
Experiments:
Format in all cases: functional
[1] = tested on: Pseudomonas aeruginosa; test: Antimicrobial activity against Pseudomonas aeruginosa PA14 assessed as reduction in bacterial growth and measured for 24 hrs by resazurin dye based broth microdilution method
Procedure, shortened: (§1)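 Overnight cultures diluted to ~1 × 10^5 CFU/mL and exposed to compounds (DMSO stocks at 10 mg/mL) over 0.048–100 μg/mL final. Incubated standing in lysogeny broth at 37 °C for 24 h. Resazurin then added, 1 h further incubation, and MIC read from colour change.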

[2] = tested on: Staphylococcus aureus; test: Antimicrobial activity against Staphylococcus aureus JE2 ssessed as reduction in bacterial growth and measured for 24 hrs by resazurin dye based broth microdilution method; procedure, shortened: as §1
[3] = tested on: Cryptococcus neoformans; test: Antimicrobial activity against Cryptococcus neoformans H99 assessed as reduction in […] growth and measured for 48 hrs by resazurin dye based broth microdilution method
Procedure, shortened: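 Cells from overnight growth diluted to ~1 × 10^5 CFU/mL in sabouraud dextrose broth. Compounds from 10 mg/mL DMSO stocks tested at 0.048–100 μg/mL. Plates incubated standing at 37 °C for 48 h, then resazurin added for a further 24 h. MIC taken from colour change.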

Question: How did the MIC [1] turn out when C#COC(=O)[C@H](C)[C@@H]1CC[C@@H](C)[C@@H]2CCC(C)=C[C@@H]21 was run?
Answer: > 100 µg/mL

Question: What about the MIC [2] of the same compound?
Answer: > 100 µg/mL

Question: And the MIC [3]?
Answer: > 100 µg/mL

Question: With CO[C@@H]1[C@@H](OC(N)=O)[C@@H](O)[C@H](Oc2ccc3c(O)c(NC(=O)c4ccc(O)c(CC=C(C)C)c4)c(=O)oc3c2C)OC1(C)C [NOVOBIOCIN] as the compound, how does the MIC [2] read?
Answer: < 0.19 µg/mL

Question: With CC1=C[C@H]2[C@@H](CC1)[C@H](C)CC[C@H]2[C@@H](C)C(=O)O as the compound, how does the MIC [1] read?
Answer: > 100 µg/mL

Question: What about the MIC [2] of the same compound?
Answer: 100 µg/mL (≈ 423 µM)

Question: And the MIC [3]?
Answer: 25 µg/mL (≈ 106 µM)

Question: Which MIC [1] does the source give for O=C(O)c1cn(C2CC2)c2cc(N3CCNCC3)c(F)cc2c1=O [CIPROFLOXACIN] here?
Answer: < 0.04 µg/mL

Question: And the MIC [2]?
Answer: 12.5 µg/mL (≈ 37.7 µM)

Question: For CC1=C[C@H]2[C@@H](C=C1)[C@H](C)CC[C@H]2[C@@H](C)CCCO, which MIC [1] is on record?
Answer: > 100 µg/mL

Question: What about the MIC [2] of the same compound?
Answer: 50 µg/mL (≈ 201 µM)

Question: What about the MIC [3] of the same compound?
Answer: > 100 µg/mL

Question: Which MIC [1] does the source give for CC1=C[C@H]2[C@@H](CC1)[C@H](C)CC[C@H]2[C@@H](C)CCC=O here?
Answer: > 100 µg/mL

Question: And the MIC [2]?
Answer: > 100 µg/mL

Question: What about the MIC [3] of the same compound?
Answer: > 100 µg/mL

Question: For C[C@@H]1[C@H](O)[C@@H](C)/C=C/C=C/C=C/C=C/C=C/C=C/C=C/[C@H](O[C@@H]2O[C@H](C)[C@@H](O)[C@H](N)[C@@H]2O)C[C@@H]2O[C@](O)(C[C@@H](O)C[C@@H](O)[C@H](O)CC[C@@H](O)C[C@@H](O)CC(=O)O[C@H]1C)C[C@H](O)[C@H]2C(=O)O [AMPHOTERICIN B], which MIC [3] is on record?
Answer: < 0.048 µg/mL

Question: For CC1=C[C@H]2[C@@H](CC1)[C@H](C)CC[C@H]2[C@@H](C)CCCO, which MIC [1] is on record?
Answer: > 100 µg/mL

Question: And the MIC [2]?
Answer: 12.5 µg/mL (≈ 49.9 µM)

Question: What about the MIC [3] of the same compound?
Answer: > 100 µg/mL

Question: Which results are given for CC1=C[C@H]2[C@@H](CC1)[C@@H]([C@H](C)C(=O)OCc1cn(CCOCCOCCOCNS(=O)(=O)c3ccc(C4=c5cc6c7c(c5Oc5c4cc4c8c5CCCN8CCC4)CCC[N+]=7CCC6)c(S(=O)(=O)[O-])c3)nn1)CC[C@@H]2C?
Answer: MIC [1]: > 50 µg/mL; MIC [2]: > 50 µg/mL; MIC [3]: > 50 µg/mL

Question: Which MIC [1] does the source give for Cc1ccc2c(c1)[C@H]([C@@H](C)C=O)CC[C@H]2C here?
Answer: > 100 µg/mL

Question: And the MIC [2]?
Answer: > 100 µg/mL

Question: And the MIC [3]?
Answer: 100 µg/mL (≈ 462 µM)

Question: With C[C@@H]1CC[C@H]2[C@@H](C)C(=O)O[C@@H]3O[C@@]4(C)CC[C@@H]1[C@]32OO4 [ARTEMISININ] as the compound, how does the MIC [1] read?
Answer: > 100 µg/mL

Question: And the MIC [2]?
Answer: > 100 µg/mL

Question: And the MIC [3]?
Answer: 100 µg/mL (≈ 354 µM)

Question: With CC(C)=CCC[C@H](C)[C@@H]1CC[C@@H](C)c2ccc(C)cc21 as the compound, how does the MIC [1] read?
Answer: > 100 µg/mL

Question: And the MIC [2]?
Answer: > 100 µg/mL

Question: And the MIC [3]?
Answer: > 100 µg/mL

Question: How did the MIC [1] turn out when CC1C[C@@H]2OO[C@H]1[C@@H]1[C@H]([C@@H](C)C(=O)O)CC[C@@H](C)[C@@H]12 (stereo partly specified) was run?
Answer: > 100 µg/mL

Question: And the MIC [2]?
Answer: > 100 µg/mL

Question: And the MIC [3]?
Answer: > 100 µg/mL

Question: For CC1=C[C@H]2[C@@H](C=C1)[C@H](C)CC[C@H]2[C@@H](C)CO, which MIC [1] is on record?
Answer: > 100 µg/mL

Question: And the MIC [2]?
Answer: 50 µg/mL (≈ 227 µM)

Question: What about the MIC [3] of the same compound?
Answer: 25 µg/mL (≈ 113 µM)

Question: Which results are given for CC(=O)OCCC[C@H](C)[C@@H]1CC[C@@H](C)[C@@H]2C[C@@H](O)C(C)=C[C@@H]21?
Answer: MIC [1]: > 100 µg/mL; MIC [2]: > 100 µg/mL; MIC [3]: 25 µg/mL (≈ 81 µM)

Question: Which MIC [1] does the source give for CC(C)=CC=C[C@H](C)[C@@H]1CC[C@@H](C)c2ccc(C)cc21 here?
Answer: > 100 µg/mL

Question: And the MIC [2]?
Answer: > 100 µg/mL

Question: And the MIC [3]?
Answer: > 100 µg/mL

Question: What does the source list for CC(=O)OCCC[C@H](C)[C@@H]1CC[C@@H](C)[C@@H]2CCC(C)=C[C@@H]21?
Answer: MIC [1]: > 100 µg/mL; MIC [2]: > 100 µg/mL; MIC [3]: 12.5 µg/mL (≈ 42.7 µM)

Question: What does the source list for COC=C[C@H](C)[C@@H]1CC[C@@H](C)[C@@H]2CCC(C)=C[C@@H]21 (mixture of isomers)?
Answer: MIC [1]: > 100 µg/mL; MIC [2]: 12.5 µg/mL; MIC [3]: 50 µg/mL

Question: What does the source list for Cc1ccc2c(c1)[C@H]([C@@H](C)C(=O)O)CC[C@H]2C?
Answer: MIC [1]: > 100 µg/mL; MIC [2]: > 100 µg/mL; MIC [3]: 100 µg/mL (≈ 430 µM)

Question: What does the source list for GENTAMICIN?
Answer: MIC [1]: 0.39 µg/mL; MIC [2]: 6.25 µg/mL; MIC [3]: 6.25 µg/mL

Question: Which MIC [1] does the source give for COC=CC[C@H](C)[C@@H]1CC[C@@H](C)[C@@H]2CCC(C)=C[C@@H]21 (mixture of isomers) here?
Answer: > 100 µg/mL

Question: What about the MIC [2] of the same compound?
Answer: > 100 µg/mL

Question: What about the MIC [3] of the same compound?
Answer: > 100 µg/mL

Question: Cc1ccc2c(c1)C([C@@H](C)CO)=CC[C@H]2C was tested. Which MIC [1] did it give?
Answer: > 100 µg/mL

Question: What about the MIC [2] of the same compound?
Answer: 100 µg/mL (≈ 462 µM)

Question: What about the MIC [3] of the same compound?
Answer: 50 µg/mL (≈ 231 µM)

Question: CC1=C[C@H]2[C@@H](C=C1)[C@H](C)CC[C@H]2[C@@H](C)C(=O)O was tested. Which MIC [1] did it give?
Answer: > 100 µg/mL

Question: What about the MIC [2] of the same compound?
Answer: > 100 µg/mL

Question: What about the MIC [3] of the same compound?
Answer: 100 µg/mL (≈ 427 µM)

Question: Cc1ccc2c(c1)[C@H]([C@@H](C)CO)CC[C@H]2C was tested. Which MIC [1] did it give?
Answer: > 100 µg/mL

Question: And the MIC [2]?
Answer: > 100 µg/mL

Question: And the MIC [3]?
Answer: ≥ 100 µg/mL

Question: Which MIC [1] does the source give for CC1=C[C@H]2[C@@H](CC1)[C@H](C)CC[C@H]2[C@@H](C)C=O here?
Answer: > 100 µg/mL

Question: And the MIC [2]?
Answer: > 100 µg/mL

Question: What about the MIC [3] of the same compound?
Answer: 12.5 µg/mL (≈ 56.7 µM)

Question: How did the MIC [1] turn out when CC1=CC2=C([C@@H](C)C(=O)O)CC[C@@H](C)[C@@H]2CC1 was run?
Answer: > 100 µg/mL

Question: And the MIC [2]?
Answer: > 100 µg/mL

Question: And the MIC [3]?
Answer: > 100 µg/mL

Question: CC1=C[C@H]2[C@@H](C=C1)[C@H](C)CC[C@H]2[C@@H](C)C=O was tested. Which MIC [1] did it give?
Answer: > 100 µg/mL

Question: And the MIC [2]?
Answer: > 100 µg/mL

Question: What about the MIC [3] of the same compound?
Answer: > 100 µg/mL

Reference: ChEMBL document CHEMBL5120805, “Autoxidation of a C2-Olefinated Dihydroartemisinic Acid Analogue to Form an Aromatic Ring: Application to Serrulatene Biosynthesis” (2022)
